Results as given in PMC11842988 (Journal for Immunotherapy of Cancer, 2025).
Entries after “also recorded” stand apart in the source; their conditions may differ.

How the values were obtained:
[1] = test system: OMP-/TAAp-specific CD8+ T cells in HD PBMCs; assay type: cell-based, human; conditions: HLA-A2+ HD PBMCs after IVS with OMPs; average unless stated
Summary of the method: (§1)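 HLA-A*02:01 donor PBMCs pulsed 24 h with OMPs (10 µM), CD137-enriched, expanded 8 days on anti-CD3/CD28 with IL-2/7/15/21. Restimulated every 10 days with mitomycin C-treated T2 cells loaded with peptide and β2-microglobulin. Antigen-specific frequency measured by CD8 plus pMHC tetramer staining. Per-donor cross-reactivity (%) computed from the TAA-specific and OMP-specific CD8+ percentages.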

[2] = test system: TAAp-specific CD8+ T cells, A2/DR1 mice; assay type: in vivo, mouse; conditions: for TAAp-specific response, OMP versus TAAp immunization: figure 2F; for TAAp-specific IFN-γ response after OMP immunization: ex vivo restimulation with TAAp
Summary of the method: (§2)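 HLA-A2/DR1 transgenic mice primed day 0, boosted day 14, s.c., with class I peptide (5, 30 or 95 nmol) plus UCP2 helper (30–100 µg) in Montanide ISA 51 VG (50:50). Spleens taken day 21 post-prime, or day 30 in the tumour study; RBCs lysed. 2×10^5 splenocytes/well restimulated ~20 h with 10 µM peptide at 37°C. PMA/ionomycin and EZH2-B2 controls. Media background subtracted; IFN-γ spots per 10^6 T cells.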

[3] = test system: SARC-A2-hCD20-GFP sarcoma cells; experiment: Tumor protection model, SARC-A2-hCD20-GFP sarcoma in A2/DR1 mice; assay type: in vivo, mouse; conditions: OMP72 prime-boost, 0.5×10^6 SARC-A2-hCD20-GFP cells s.c., n=8 mice
Summary of the method: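 A2/DR1 mice given the prime-boost regimen (days 0 and 14). On day 21 post-prime, 0.5×10^6 SARC-A2-hCD20-GFP or SARC-A2-GFP sarcoma cells in PBS injected s.c. in the right flank; naïve mice as controls. Tumours measured by caliper twice weekly over 30 days (mm2). Endpoint at ≥300 mm2; n=8 per group.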

[4] = test system: splenocytes pulsed with OMPs; experiment: In vivo cytotoxicity in humanized HLA-A2 mice, OMP-pulsed splenocytes; set-up: species or system mouse; conditions: online supplemental figure 2
Summary of the method: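 Immunised A2/DR1 mice challenged i.v. 6 days post-boost; naïve mice received the same cells. Splenocytes from unimmunised syngeneic donors were pulsed with individual peptides (bright dye) and mixed 1:1 with unpulsed cells (dim dye). Read out 20 h later by flow cytometry. Specific lysis (%) = (% targets in naïve − % in immunised)/% in naïve × 100.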

[5] = test system: OMP-specific CD8+ T cells, A2/DR1 mice; experiment: IFN-γ ELISpot of splenocytes from immunized A2/DR1 mice, restimulation with OMP; assay type: in vivo, mouse; conditions: ELISpot day 30
Summary of the method: as §2

[6] = test system: human CD20 on SARC-A2-hCD20-GFP cells; experiment: hCD20 expression of tumor cells at day 30; assay type: in vivo, mouse; conditions: OMP72-immunized mice still bearing tumors, day 30, n=4
patient CD8+ T cells = experiment: Intracellular cytokine staining; assay type: cell-based, human; conditions: for Cytokine levels after restimulation (ICS): post-IVS with OMPs
Summary of the method: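 Patient PBMCs expanded 12 days in vitro with the three-peptide bacterial pool (1 µg/mL each, added day 1) in IMDM/10% human serum/β-ME. IL-2 (2 ng/mL) added on day 3 and again on days 5, 7 and 9. Cells then restimulated with the indicated peptides. Intracellular IFN-γ, TNF, IL-2, CD154 and CD107a reported as % positive T cells.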

[7] = test system: antigen-specific CD8+ T cells in patient PBMCs; experiment: Tetramer staining of patient PBMCs after 12 days IVS with OMPs; assay type: cell-based, human; conditions: patients, EO2401
Summary of the method: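 Thawed patient PBMCs (2.5–3.5×10^6/well) rested 24 h, then given the OMP pool (1 µg/mL each) on day 1. IL-2 (2 ng/mL) added from day 3, with splits and feeds; harvested day 12. Stained 30 min at RT with separate OMP and TAAp tetramer mixes (2.5 µg/mL each), or matched pairs for cross-reactivity. Then CD4/CD8/CD14/CD19 and Zombie Aqua, 20 min 4°C. ≥600,000 cells acquired; % of live CD8+.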

OMP-loaded T2 cells = experiment: Cytotoxicity of sorted TAAp-specific T cells on OMP-loaded T2 cells; assay type: cell-based, human; conditions: 24 h, EZH2-loaded T2 as control
Summary of the method: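 Patient PBMCs stimulated 12 days in vitro with the three-peptide OMP pool. TAAp-tetramer+ CD8+ T cells sorted, then expanded on anti-CD3/CD28 activator with IL-2 (50 U/mL), IL-7, IL-15 and IL-21. CellTrace Violet-labelled T2 cells co-cultured with these T cells, peptide (OMP or EZH2 control) and β2-microglobulin at 37°C for 24 h in 50% RPMI/50% X-vivo 15. Media-only control. CD8 and near-IR live/dead stains; duplicates.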

[8] = test system: antigen-specific CD8+ T cells in patient PBMCs; experiment: Tetramer staining of patient PBMCs ex vivo; assay type: cell-based, human
[9] = test system: OMP-specific CD8+ T cells in HD PBMCs; experiment: Prevalence of OMP-specific CD8+ T cells in healthy donors; assay type: cell-based, human
Summary of the method: as §1

Sequence: ALNPELLAL [OMP12]
- Cross-reactivity OMP/TAAp in healthy donor CD8+ T cells [1]: above 66%
- TAAp-specific response, OMP versus TAAp immunization [2]: superior immunogenicity

Sequence: AMNSLSLYI [OMP72]
- Tumor protection after immunization [3]: half of the A2/DR1 mice; also recorded: could induce protection against CD20-expressing tumor cells
- Individual OMP-specific CTL activity [4]: negligible
- OMP72-specific IFN-γ-producing cells in responsive versus non-responsive mice [5]: comparable levels
- Tumor cells with loss of CD20 surface expression in non-controlled tumors [6]: 99%

Sequence: FLAFVPLQL [OMP65]
- TAAp-specific IFN-γ response after OMP immunization [2]: > 5,000 SFU
- TAAp-specific response, OMP versus TAAp immunization [2]: superior immunogenicity

Sequence: FLPFGFILPV [OMP16]
- Cytokine levels after restimulation (ICS) (patient CD8+ T cells): stronger cytokine levels
- TAAp-specific IFN-γ response after OMP immunization [2]: < 2,000 SFU
- TAAp-specific response, OMP versus TAAp immunization [2]: superior immunogenicity
- OMP-specific T cells also recognizing the matched TAAp [7]: 1%
- Killing of OMP-loaded T2 cells by corresponding TAAp-tetramer+ T cells (OMP-loaded T2 cells): specifically killed

Sequence: FLYDVRTYL [OMP10]
- Cross-reactivity OMP/TAAp in healthy donor CD8+ T cells [1]: below 33%

Sequence: FMLGEFLKL [OMP17]
- Simultaneous cytokine production on restimulation (polyfunctionality) (patient CD8+ T cells; Patient #1, weeks 88 and 100): IFN-γ, TNF-α and CD107a simultaneously
- Cytokine levels after restimulation (ICS) (patient CD8+ T cells): stronger cytokine levels
- Cross-reactivity OMP/TAAp in healthy donor CD8+ T cells [1]: above 66%
- TAAp-specific IFN-γ response after OMP immunization [2]: > 5,000 SFU
- TAAp-specific response, OMP versus TAAp immunization [2]: superior immunogenicity
- OMP-specific T cells also recognizing the matched TAAp [7]: 80%
- Killing of OMP-loaded T2 cells by corresponding TAAp-tetramer+ T cells (OMP-loaded T2 cells): specifically killed
- BIRC5-specific CD8+ T cells of total circulating CD8+ T cells ([8]; Patient #1): more than 20%
- Tetramer+ T cells of total circulating CD8+ T cells, week 44 ([8]; Patient #1, ex vivo, week 44): 3.27%
- Tetramer+ T cells of total circulating CD8+ T cells, week 88 ([8]; Patient #1, ex vivo, week 88): 17.4%
- Tetramer+ T cells of total circulating CD8+ T cells, week 100 ([8]; Patient #1, ex vivo, week 100, listed as EO2317): 32%

Sequence: LLFGAPALL [BAFF-R77-85, reference compound]
- TAAp-specific response, OMP versus TAAp immunization [2]: weaker when mice were immunized with TAAps than with their mimic OMPs

Sequence: LMDLSTTEV [OMP18]
- Cytokine levels after restimulation (ICS) (patient CD8+ T cells): stronger cytokine levels
- Cross-reactivity OMP/TAAp in healthy donor CD8+ T cells [1]: below 33%
- TAAp-specific IFN-γ response after OMP immunization [2]: < 2,000 SFU
- OMP-specific T cells also recognizing the matched TAAp [7]: around 20%
- Killing of OMP-loaded T2 cells by corresponding TAAp-tetramer+ T cells (OMP-loaded T2 cells): specifically killed

Sequence: LMFGAPALV [OMP66]
- TAAp-specific IFN-γ response after OMP immunization [2]: > 5,000 SFU
- TAAp-specific response, OMP versus TAAp immunization [2]: superior immunogenicity

Sequence: SLPDRILTV [OMP11]
- Cross-reactivity OMP/TAAp in healthy donor CD8+ T cells [1]: below 33%

Sequence: YIFEHPETA [OMP64]
- Cross-reactivity OMP/TAAp in healthy donor CD8+ T cells [1]: below 33%
- TAAp-specific IFN-γ response after OMP immunization [2]: < 2,000 SFU
- Prevalence of OMP-specific CD8+ T cells in HLA-A2+ PBMC samples [9]: 67%
- Individual OMP-specific CTL activity [4]: lower
